Measured values published in ChEMBL document CHEMBL5724801, “EUbOPEN Chemogenomics Library - Multiplex” (2024).
Where “and” joins values, the source holds several entries; their conditions need not be identical. Equal entries are not always repeated.

Tests used:
HEK-293T = assay: Multiplex assay against HEK293T; type: toxicity, cell-based; details: human
In short: (§1)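 Per cents of healthy-nucleus cells form the tubulin, mitochondrial-mass and membrane-permeability phenotype values. Live cells were stained at seeding with Hoechst33342, BioTracker Green Microtubule Cytoskeleton Dye, MitoTracker Red and Annexin V Alexa Fluor 680. After compound addition they were imaged on a CQ1 microscope at 37°C and 5% CO2, and CellPathfinder machine-learning gating split them into Hoechst high-intensity objects or normal cells, normal cells into healthy, pyknosed or fragmented nuclei, and pyknosed cells into mitotic or apoptotic.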

Fibroblast = assay: Multiplex assay against human fibroblast; type: toxicity, cell-based; in short: as §1
[1] = 24 h, 10 µM, compound concentration 10 uM
[2] = 48 h, 1 µM, compound concentration 1 uM
[3] = 48 h, 10 µM, compound concentration 10 uM
[4] = 12 h, 1 µM, compound concentration 1 uM
[5] = 12 h, 10 µM, compound concentration 10 uM
[6] = 24 h, 1 µM, compound concentration 1 uM

Compound: O=S(=O)(c1ccccc1)c1cnc2c(N3CCNCC3)cccc2c1 [INTEPIRDINE]
- Population Apoptotic (%) (HEK-293T; [1]): 52% and 51%
- Population Fragmented Nuclei (%) (HEK-293T; [1]): 11% and 9%
- Population Healthy Nuclei (%) (HEK-293T; [1]): 75% and 82%
- Population Hoechst High Intensity Objects (%) (HEK-293T; [1]): 6% and 4%
- Population Membrane Permeable-Phenotype (%) (HEK-293T; [1]): 0%
- Population Mitochondria Different-Phenotype (%) (HEK-293T; [1]): 50% and 61%
- Population Mitotic Cells (%) (HEK-293T; [1]): 47% and 48%
- Population Normal (%) (HEK-293T; [1]): 93% and 95%
- Population Pyknosed Nuclei (%) (HEK-293T; [1]): 12% and 8%
- Population Tubulin-Different-Phenotype (%) (HEK-293T; [1]): 33% and 42%
- Total Cell Count (HEK-293T; [1]): 439 and 458
- Population Apoptotic (%) (HEK-293T; [2]): 17% and 25%
- Population Fragmented Nuclei (%) (HEK-293T; [2]): 12% and 13%
- Population Healthy Nuclei (%) (HEK-293T; [2]): 80% and 79%
- Population Hoechst High Intensity Objects (%) (HEK-293T; [2]): 4% and 3%
- Population Membrane Permeable-Phenotype (%) (HEK-293T; [2]): 1% and 0%
- Population Mitochondria Different-Phenotype (%) (HEK-293T; [2]): 25% and 26%
- Population Mitotic Cells (%) (HEK-293T; [2]): 82% and 75%
- Population Normal (%) (HEK-293T; [2]): 95% and 96%
- Population Pyknosed Nuclei (%) (HEK-293T; [2]): 7% and 6%
- Population Tubulin-Different-Phenotype (%) (HEK-293T; [2]): 16% and 12%
- Total Cell Count (HEK-293T; [2]): 866 and 641
- Population Apoptotic (%) (HEK-293T; [3]): 40% and 18%
- Population Fragmented Nuclei (%) (HEK-293T; [3]): 14% and 11%
- Population Healthy Nuclei (%) (HEK-293T; [3]): 75% and 82%
- Population Hoechst High Intensity Objects (%) (HEK-293T; [3]): 4%
- Population Membrane Permeable-Phenotype (%) (HEK-293T; [3]): 0%
- Population Mitochondria Different-Phenotype (%) (HEK-293T; [3]): 45% and 38%
- Population Mitotic Cells (%) (HEK-293T; [3]): 59% and 81%
- Population Normal (%) (HEK-293T; [3]): 95%
- Population Pyknosed Nuclei (%) (HEK-293T; [3]): 10% and 5%
- Population Tubulin-Different-Phenotype (%) (HEK-293T; [3]): 30% and 27%
- Total Cell Count (HEK-293T; [3]): 606 and 673
- Population Apoptotic (%) (Fibroblast; [4]): 50% and 34%
- Population Fragmented Nuclei (%) (Fibroblast; [4]): 23% and 28%
- Population Healthy Nuclei (%) (Fibroblast; [4]): 67% and 47%
- Population Hoechst High Intensity Objects (%) (Fibroblast; [4]): 3% and 4%
- Population Membrane Permeable-Phenotype (%) (Fibroblast; [4]): 0% and 7%
- Population Mitochondria Different-Phenotype (%) (Fibroblast; [4]): 2% and 7%
- Population Mitotic Cells (%) (Fibroblast; [4]): 50% and 65%
- Population Normal (%) (Fibroblast; [4]): 96% and 95%
- Population Pyknosed Nuclei (%) (Fibroblast; [4]): 9% and 24%
- Population Tubulin-Different-Phenotype (%) (Fibroblast; [4]): 26% and 61%
- Total Cell Count (Fibroblast; [4]): 212 and 148
- Population Apoptotic (%) (Fibroblast; [5]): 75% and 61%
- Population Fragmented Nuclei (%) (Fibroblast; [5]): 22% and 43%
- Population Healthy Nuclei (%) (Fibroblast; [5]): 62% and 40%
- Population Hoechst High Intensity Objects (%) (Fibroblast; [5]): 1% and 6%
- Population Membrane Permeable-Phenotype (%) (Fibroblast; [5]): 1% and 5%
- Population Mitochondria Different-Phenotype (%) (Fibroblast; [5]): 8% and 13%
- Population Mitotic Cells (%) (Fibroblast; [5]): 25% and 38%
- Population Normal (%) (Fibroblast; [5]): 98% and 93%
- Population Pyknosed Nuclei (%) (Fibroblast; [5]): 14% and 16%
- Population Tubulin-Different-Phenotype (%) (Fibroblast; [5]): 44% and 68%
- Total Cell Count (Fibroblast; [5]): 138 and 136
- Population Apoptotic (%) (Fibroblast; [6]): 54% and 41%
- Population Fragmented Nuclei (%) (Fibroblast; [6]): 16% and 32%
- Population Healthy Nuclei (%) (Fibroblast; [6]): 72% and 44%
- Population Hoechst High Intensity Objects (%) (Fibroblast; [6]): 5% and 0%
- Population Membrane Permeable-Phenotype (%) (Fibroblast; [6]): 2% and 1%
- Population Mitochondria Different-Phenotype (%) (Fibroblast; [6]): 4%
- Population Mitotic Cells (%) (Fibroblast; [6]): 45% and 58%
- Population Normal (%) (Fibroblast; [6]): 94% and 99%
- Population Pyknosed Nuclei (%) (Fibroblast; [6]): 10% and 24%
- Population Tubulin-Different-Phenotype (%) (Fibroblast; [6]): 28% and 59%
- Total Cell Count (Fibroblast; [6]): 212 and 151
- Population Apoptotic (%) (Fibroblast; [1]): 40% and 91%
- Population Fragmented Nuclei (%) (Fibroblast; [1]): 28% and 39%
- Population Healthy Nuclei (%) (Fibroblast; [1]): 65% and 50%
- Population Hoechst High Intensity Objects (%) (Fibroblast; [1]): 1% and 4%
- Population Membrane Permeable-Phenotype (%) (Fibroblast; [1]): 0% and 3%
- Population Mitochondria Different-Phenotype (%) (Fibroblast; [1]): 7% and 15%
- Population Normal (%) (Fibroblast; [1]): 98% and 95%
- Population Pyknosed Nuclei (%) (Fibroblast; [1]): 6% and 10%
- Population Tubulin-Different-Phenotype (%) (Fibroblast; [1]): 50% and 67%
- Total Cell Count (Fibroblast; [1]): 152 and 123
- Population Apoptotic (%) (Fibroblast; [2]): 66% and 52%
- Population Fragmented Nuclei (%) (Fibroblast; [2]): 22% and 39%
- Population Healthy Nuclei (%) (Fibroblast; [2]): 69% and 45%
- Population Hoechst High Intensity Objects (%) (Fibroblast; [2]): 5% and 3%
- Population Membrane Permeable-Phenotype (%) (Fibroblast; [2]): 0% and 1%
- Population Mitochondria Different-Phenotype (%) (Fibroblast; [2]): 2%
- Population Mitotic Cells (%) (Fibroblast; [2]): 33% and 48%
- Population Normal (%) (Fibroblast; [2]): 94% and 96%
- Population Pyknosed Nuclei (%) (Fibroblast; [2]): 7% and 15%
- Population Tubulin-Different-Phenotype (%) (Fibroblast; [2]): 34% and 54%
- Total Cell Count (Fibroblast; [2]): 213 and 170
- Population Apoptotic (%) (Fibroblast; [3]): 63% and 40%
- Population Fragmented Nuclei (%) (Fibroblast; [3]): 23% and 48%
- Population Healthy Nuclei (%) (Fibroblast; [3]): 67% and 38%
- Population Hoechst High Intensity Objects (%) (Fibroblast; [3]): 3% and 6%
- Population Membrane Permeable-Phenotype (%) (Fibroblast; [3]): 1% and 6%
- Population Mitochondria Different-Phenotype (%) (Fibroblast; [3]): 15% and 6%
- Population Mitotic Cells (%) (Fibroblast; [3]): 36% and 60%
- Population Normal (%) (Fibroblast; [3]): 96% and 93%
- Population Pyknosed Nuclei (%) (Fibroblast; [3]): 8% and 12%
- Population Tubulin-Different-Phenotype (%) (Fibroblast; [3]): 47% and 57%
- Total Cell Count (Fibroblast; [3]): 139 and 125
